In ChEMBL document CHEMBL1152521, “Synthesis and biological evaluation of radioiodinated 2,5-diphenyl-1,3,4-oxadiazoles for detecting beta-amyloid plaques in the brain” (Bioorg Med Chem, 2009):
Values belong to the molecule of their own block, whether it stands above or below them. Active and inactive are the calls of the source. The rule behind the calls is not given here.

Key:
Spleen [1] = assay: Biodistribution in ddY mouse spleen at 0.2 to 0.4 uCi, iv after 2 mins post-injection by gamma counting; assay type: ADME, organism-based; details: in vivo
Outline: (§1)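 Normal ddY mice (5-week-old, 22-25 g) received 0.2–0.4 μCi of the 125I-labelled agent by tail-vein injection in 100 μL saline containing 10 μL ethanol. Animals were killed at 2, 10, 30 or 60 min, and organs were removed, weighed and gamma counted. Values are % injected dose per gram, mean (SD) of 4-6 animals.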

Liver [2] = assay: Biodistribution in ddY mouse liver at 0.2 to 0.4 uCi, iv after 30 mins post-injection by gamma counting; assay type: ADME, organism-based; details: in vivo, 0.5 h; outline: as §1
Pancreas [3] = assay: Biodistribution in ddY mouse pancreas at 0.2 to 0.4 uCi, iv after 2 mins post-injection by gamma counting; assay type: ADME, organism-based; details: in vivo; outline: as §1
Liver [4] = assay: Biodistribution in ddY mouse liver at 0.2 to 0.4 uCi, iv after 60 mins post-injection by gamma counting; assay type: ADME, organism-based; details: in vivo, 1 h; outline: as §1
Blood [5] = assay: Biodistribution in ddY mouse blood at 0.2 to 0.4 uCi, iv after 60 mins post-injection by gamma counting; assay type: ADME, organism-based; details: in vivo, 1 h; outline: as §1
Kidney [6] = assay: Biodistribution in ddY mouse kidney at 0.2 to 0.4 uCi, iv after 10 mins post-injection by gamma counting; assay type: ADME, organism-based; details: in vivo; outline: as §1
Spleen [7] = assay: Biodistribution in ddY mouse spleen at 0.2 to 0.4 uCi, iv after 30 mins post-injection by gamma counting; assay type: ADME, organism-based; details: in vivo, 0.5 h; outline: as §1
Pancreas [8] = assay: Biodistribution in ddY mouse pancreas at 0.2 to 0.4 uCi, iv after 10 mins post-injection by gamma counting; assay type: ADME, organism-based; details: in vivo; outline: as §1
Spleen [9] = assay: Biodistribution in ddY mouse spleen at 0.2 to 0.4 uCi, iv after 60 mins post-injection by gamma counting; assay type: ADME, organism-based; details: in vivo, 1 h; outline: as §1
Stomach [10] = assay: Biodistribution in ddY mouse stomach assessed per organ at 0.2 to 0.4 uCi, iv after 60 mins post-injection by gamma counting; assay type: ADME, organism-based; details: in vivo, 1 h
Outline: (§2)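 Normal ddY mice (5-week-old, 22-25 g) were injected by tail vein with 0.2–0.4 μCi of 125I ligand in saline (100 μL) containing 10 μL ethanol. At 2, 10, 30 or 60 min the stomach was removed and gamma counted. Values are % injected dose per organ, mean (SD) of 4-6 animals.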

Kidney [11] = assay: Biodistribution in ddY mouse kidney at 0.2 to 0.4 uCi, iv after 2 mins post-injection by gamma counting; assay type: ADME, organism-based; details: in vivo; outline: as §1
Stomach [12] = assay: Biodistribution in ddY mouse stomach assessed per organ at 0.2 to 0.4 uCi, iv after 2 mins post-injection by gamma counting; assay type: ADME, organism-based; details: in vivo; outline: as §2
Brain [13] = assay: Biodistribution in ddY mouse brain at 0.2 to 0.4 uCi, iv after 30 mins post-injection by gamma counting; assay type: ADME, organism-based; details: in vivo, 0.5 h; outline: as §1
Blood [14] = assay: Biodistribution in ddY mouse blood at 0.2 to 0.4 uCi, iv after 30 mins post-injection by gamma counting; assay type: ADME, organism-based; details: in vivo, 0.5 h; outline: as §1
Stomach [15] = assay: Biodistribution in ddY mouse stomach assessed per organ at 0.2 to 0.4 uCi, iv after 30 mins post-injection by gamma counting; assay type: ADME, organism-based; details: in vivo, 0.5 h; outline: as §2
Intestine [16] = assay: Biodistribution in ddY mouse intestine at 0.2 to 0.4 uCi, iv after 60 mins post-injection by gamma counting; assay type: ADME, organism-based; details: in vivo, 1 h; outline: as §1
Brain [17] = assay: Biodistribution in ddY mouse brain at 0.2 to 0.4 uCi, iv after 2 mins post-injection by gamma counting; assay type: ADME, organism-based; details: in vivo; outline: as §1
Spleen [18] = assay: Biodistribution in ddY mouse spleen at 0.2 to 0.4 uCi, iv after 10 mins post-injection by gamma counting; assay type: ADME, organism-based; details: in vivo; outline: as §1
Kidney [19] = assay: Biodistribution in ddY mouse kidney at 0.2 to 0.4 uCi, iv after 60 mins post-injection by gamma counting; assay type: ADME, organism-based; details: in vivo, 1 h; outline: as §1
Heart [20] = assay: Biodistribution in ddY mouse heart at 0.2 to 0.4 uCi, iv after 10 mins post-injection by gamma counting; assay type: ADME, organism-based; details: in vivo; outline: as §1
Brain [21] = assay: Biodistribution in ddY mouse brain at 0.2 to 0.4 uCi, iv after 60 mins post-injection by gamma counting; assay type: ADME, organism-based; details: in vivo, 1 h; outline: as §1
Intestine [22] = assay: Biodistribution in ddY mouse intestine at 0.2 to 0.4 uCi, iv after 30 mins post-injection by gamma counting; assay type: ADME, organism-based; details: in vivo, 0.5 h; outline: as §1
Blood [23] = assay: Biodistribution in ddY mouse blood at 0.2 to 0.4 uCi, iv after 2 mins post-injection by gamma counting; assay type: ADME, organism-based; details: in vivo; outline: as §1
Intestine [24] = assay: Biodistribution in ddY mouse intestine at 0.2 to 0.4 uCi, iv after 2 mins post-injection by gamma counting; assay type: ADME, organism-based; details: in vivo; outline: as §1
Kidney [25] = assay: Biodistribution in ddY mouse kidney at 0.2 to 0.4 uCi, iv after 30 mins post-injection by gamma counting; assay type: ADME, organism-based; details: in vivo, 0.5 h; outline: as §1
Intestine [26] = assay: Biodistribution in ddY mouse intestine at 0.2 to 0.4 uCi, iv after 10 mins post-injection by gamma counting; assay type: ADME, organism-based; details: in vivo; outline: as §1
Liver [27] = assay: Biodistribution in ddY mouse liver at 0.2 to 0.4 uCi, iv after 2 mins post-injection by gamma counting; assay type: ADME, organism-based; details: in vivo; outline: as §1
Heart [28] = assay: Biodistribution in ddY mouse heart at 0.2 to 0.4 uCi, iv after 60 mins post-injection by gamma counting; assay type: ADME, organism-based; details: in vivo, 1 h; outline: as §1
Liver [29] = assay: Biodistribution in ddY mouse liver at 0.2 to 0.4 uCi, iv after 10 mins post-injection by gamma counting; assay type: ADME, organism-based; details: in vivo; outline: as §1
Stomach [30] = assay: Biodistribution in ddY mouse stomach assessed per organ at 0.2 to 0.4 uCi, iv after 10 mins post-injection by gamma counting; assay type: ADME, organism-based; details: in vivo; outline: as §2
Pancreas [31] = assay: Biodistribution in ddY mouse pancreas at 0.2 to 0.4 uCi, iv after 60 mins post-injection by gamma counting; assay type: ADME, organism-based; details: in vivo, 1 h; outline: as §1
Heart [32] = assay: Biodistribution in ddY mouse heart at 0.2 to 0.4 uCi, iv after 2 mins post-injection by gamma counting; assay type: ADME, organism-based; details: in vivo; outline: as §1
Brain [33] = assay: Biodistribution in ddY mouse brain at 0.2 to 0.4 uCi, iv after 10 mins post-injection by gamma counting; assay type: ADME, organism-based; details: in vivo; outline: as §1
Pancreas [34] = assay: Biodistribution in ddY mouse pancreas at 0.2 to 0.4 uCi, iv after 30 mins post-injection by gamma counting; assay type: ADME, organism-based; details: in vivo, 0.5 h; outline: as §1
Heart [35] = assay: Biodistribution in ddY mouse heart at 0.2 to 0.4 uCi, iv after 30 mins post-injection by gamma counting; assay type: ADME, organism-based; details: in vivo, 0.5 h; outline: as §1
Blood [36] = assay: Biodistribution in ddY mouse blood at 0.2 to 0.4 uCi, iv after 10 mins post-injection by gamma counting; assay type: ADME, organism-based; details: in vivo; outline: as §1
[37] = Octanol-phosphate buffer partition coefficient, log P at pH 7.4 by gamma counting of radioactivity
[38] = Displacement of [125I]IMPY from aggregated amyloid beta (1-42) by gamma counting
Mus musculus [39] = organism: Mus musculus; assay: Binding affinity to amyloid beta (1-42) in brain of transgenic 2576 mouse Alzheimer's model at 100 uM after 30 mins by thioflavin S staining-based fluorescence microscopic analysis
Mus musculus [40] = organism: Mus musculus; assay: Binding affinity to amyloid beta (1-42) in normal mouse brain at 100 uM after 30 mins by thioflavin S staining-based fluorescence microscopic analysis

Ki [38]: 258 nM
SMILES: OCCOCCOCCOc1ccc(-c2nnc(-c3ccc(I)cc3)o2)cc1

Ki [38]: 282 nM
SMILES: OCCOc1ccc(-c2nnc(-c3ccc(I)cc3)o2)cc1

Ki [38]: 349 nM
SMILES: OCCOCCOc1ccc(-c2nnc(-c3ccc(I)cc3)o2)cc1

Further lines, the molecule ahead of its results:

SMILES: CN(C)c1ccc(-c2nnc(-c3ccc([125I])cc3)o2)cc1
Drug uptake (Spleen [1]): 3.56 % ID/g | Drug uptake (Liver [2]): 12.64 % ID/g | Drug uptake (Pancreas [3]): 5.32 % ID/g | Drug uptake (Liver [4]): 10.01 % ID/g | Drug uptake (Blood [5]): 2.21 % ID/g | Drug uptake (Kidney [6]): 7.8 % ID/g | Drug uptake (Spleen [7]): 2.63 % ID/g | Drug uptake (Pancreas [8]): 4.39 % ID/g | Drug uptake (Spleen [9]): 2.05 % ID/g | Drug uptake (Stomach [10]): 5.5 %ID | Drug uptake (Kidney [11]): 9.14 % ID/g | Drug uptake (Stomach [12]): 1.4 %ID | Drug uptake (Brain [13]): 3.16 % ID/g | Drug uptake (Blood [14]): 2.53 % ID/g | Drug uptake (Stomach [15]): 4.79 %ID | Drug uptake (Intestine [16]): 16.22 % ID/g | Drug uptake (Brain [17]): 2.98 % ID/g | Drug uptake (Spleen [18]): 4.1 % ID/g | Drug uptake (Kidney [19]): 3.81 % ID/g | Drug uptake (Heart [20]): 3.55 % ID/g | Drug uptake (Brain [21]): 1.78 % ID/g | Drug uptake (Intestine [22]): 12.58 % ID/g | Drug uptake (Blood [23]): 3.28 % ID/g | Drug uptake (Intestine [24]): 2.28 % ID/g | Drug uptake (Kidney [25]): 5.71 % ID/g | Drug uptake (Intestine [26]): 11.34 % ID/g | Drug uptake (Liver [27]): 15.87 % ID/g | Drug uptake (Heart [28]): 1.54 % ID/g | Drug uptake (Liver [29]): 19.12 % ID/g | Drug uptake (Stomach [30]): 4.73 %ID | Drug uptake (Pancreas [31]): 2.14 % ID/g | Drug uptake (Heart [32]): 3.99 % ID/g | Drug uptake (Brain [33]): 5.93 % ID/g | Drug uptake (Pancreas [34]): 2.5 % ID/g | Drug uptake (Heart [35]): 2.03 % ID/g | Drug uptake (Blood [36]): 3.51 % ID/g

SMILES: CN(C)c1ccc(-c2nc(-c3ccc(I)cc3)no2)cc1
logD [37]: 3.22

SMILES: COc1ccc(-c2nnc(-c3ccc(I)cc3)o2)cc1
Ki [38]: 46.1 nM | Activity (Mus musculus [39]): Active | logD [37]: 2.58

SMILES: COc1ccc(-c2nnc(-c3ccc([125I])cc3)o2)cc1
Drug uptake (Spleen [1]): 2.44 % ID/g | Drug uptake (Liver [2]): 8.07 % ID/g | Drug uptake (Pancreas [3]): 4.74 % ID/g | Drug uptake (Liver [4]): 4.65 % ID/g | Drug uptake (Blood [5]): 0.8 % ID/g | Drug uptake (Kidney [6]): 4.85 % ID/g | Drug uptake (Spleen [7]): 0.8 % ID/g | Drug uptake (Pancreas [8]): 1.98 % ID/g | Drug uptake (Spleen [9]): 0.6 % ID/g | Drug uptake (Stomach [10]): 2.9 %ID | Drug uptake (Kidney [11]): 7.14 % ID/g | Drug uptake (Stomach [12]): 0.71 %ID | Drug uptake (Brain [13]): 1.04 % ID/g | Drug uptake (Blood [14]): 1.26 % ID/g | Drug uptake (Stomach [15]): 3.12 %ID | Drug uptake (Intestine [16]): 19.85 % ID/g | Drug uptake (Brain [17]): 3.75 % ID/g | Drug uptake (Spleen [18]): 1.51 % ID/g | Drug uptake (Kidney [19]): 2.48 % ID/g | Drug uptake (Heart [20]): 1.73 % ID/g | Drug uptake (Brain [21]): 0.36 % ID/g | Drug uptake (Intestine [22]): 10.06 % ID/g | Drug uptake (Blood [23]): 1.84 % ID/g | Drug uptake (Intestine [24]): 2.07 % ID/g | Drug uptake (Kidney [25]): 4.36 % ID/g | Drug uptake (Intestine [26]): 4.49 % ID/g | Drug uptake (Liver [27]): 9.6 % ID/g | Drug uptake (Heart [28]): 0.43 % ID/g | Drug uptake (Liver [29]): 12.6 % ID/g | Drug uptake (Stomach [30]): 1.41 %ID | Drug uptake (Pancreas [31]): 0.57 % ID/g | Drug uptake (Heart [32]): 4.8 % ID/g | Drug uptake (Brain [33]): 2.74 % ID/g | Drug uptake (Pancreas [34]): 0.96 % ID/g | Drug uptake (Heart [35]): 0.92 % ID/g | Drug uptake (Blood [36]): 1.6 % ID/g

SMILES: COc1ccc(-c2nc(-c3ccc(I)cc3)no2)cc1
logD [37]: 3.37

SMILES: Oc1ccc(-c2nnc(-c3ccc(I)cc3)o2)cc1
Ki [38]: 230 nM

SMILES: CN(C)c1ccc(-c2nnc(-c3ccc(I)cc3)o2)cc1
Ki [38]: 20.1 nM | Activity (Mus musculus [39]): Active | Activity (Mus musculus [40]): inactive | logD [37]: 2.43
